{"data": "Published values of several laboratories", "target": "Mitogen-activated protein kinase kinase kinase 3 (MAP3K3, Homo sapiens, UniProt Q99759)", "One construct used (Q99759 1-626)": "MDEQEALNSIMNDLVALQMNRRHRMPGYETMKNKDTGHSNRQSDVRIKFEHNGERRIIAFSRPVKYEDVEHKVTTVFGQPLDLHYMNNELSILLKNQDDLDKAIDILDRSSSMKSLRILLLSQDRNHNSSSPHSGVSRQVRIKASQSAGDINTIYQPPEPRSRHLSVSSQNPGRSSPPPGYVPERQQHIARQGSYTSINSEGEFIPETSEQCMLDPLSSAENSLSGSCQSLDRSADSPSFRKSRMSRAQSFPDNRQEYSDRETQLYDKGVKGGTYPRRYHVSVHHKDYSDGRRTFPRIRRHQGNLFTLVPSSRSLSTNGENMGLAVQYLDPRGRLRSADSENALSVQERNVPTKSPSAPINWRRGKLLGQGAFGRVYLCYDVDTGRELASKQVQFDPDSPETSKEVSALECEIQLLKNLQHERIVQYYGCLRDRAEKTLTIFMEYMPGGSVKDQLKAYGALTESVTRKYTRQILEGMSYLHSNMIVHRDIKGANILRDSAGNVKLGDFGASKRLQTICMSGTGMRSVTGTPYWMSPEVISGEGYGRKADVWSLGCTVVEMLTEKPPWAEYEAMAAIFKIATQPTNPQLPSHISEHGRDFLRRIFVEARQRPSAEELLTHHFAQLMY"}
{"Structure (SMILES)": "O=C(Nc1cnn(-c2csc(C(=O)NC3COC3)c2)c1)Nc1c(F)cccc1Cl", "observed": "enzyme activity", "mode": "inhibitor", "concentration": "5 µM", "quantity": "remaining activity", "value": "81.9%"}
{"Structure (SMILES)": "CS(=O)(=O)CCNCc1ccc(-c2ccc3ncnc(Nc4ccc(OCc5cccc(F)c5)c(Cl)c4)c3c2)o1", "observed": "cell-free assay", "concentration": "0.5 µM", "quantity": "remaining signal", "value": "110%"}
{"Structure (SMILES)": "CS(=O)(=O)c1cc(C2(NC(=O)c3cncc4c3cnn4-c3ccc(F)cc3)CC2)ccn1", "observed": "cell-free assay", "method": "competition with immobilised ligand", "concentration": "1 µM", "quantity": "remaining binding", "value": "92%"}
{"Structure (SMILES)": "CC(C)(C)c1nc(-c2cccc(NS(=O)(=O)c3c(F)cccc3F)c2F)c(-c2ccnc(N)n2)s1", "observed": "enzyme activity", "mode": "inhibitor", "method": "radiometric", "concentration": "1 µM", "quantity": "remaining activity", "value": "96%"}
{"Structure (SMILES)": "c1cnn2ncc(-c3ccnc(N4CCC45COC5)n3)c2c1", "observed": "binding", "concentration": "1 µM", "quantity": "remaining binding", "value": "40%"}
{"Structure (SMILES)": "CCOc1cc(-c2nncn2C)ccc1Nc1ncc2cc(C)nc(NCC(C)(C)C)c2n1", "observed": "cell-free assay", "method": "TR-FRET", "concentration": "1 µM", "quantity": "inhibition", "value": "≤ 15%"}
{"Structure (SMILES)": "CCS(=O)(=O)c1cc2cc(C[C@@](O)(CC(C)(C)c3ccc(F)cc3C(N)=O)C(F)(F)F)[nH]c2cn1", "observed": "cell-free assay", "method": "competition with immobilised ligand", "concentration": "1 µM", "quantity": "remaining binding", "value": "90%"}
{"Structure (SMILES)": "COc1cc(Cl)c(C(=O)N[C@@H](CN[C@H]2CC[C@@H](N)CC2)Cc2ccc(C#N)cc2)cc1-c1ccc(CN[C@H](C)c2ccc(C)cc2)o1", "observed": "enzyme activity", "mode": "inhibitor", "concentration": "1 µM", "quantity": "remaining activity", "value": "95%"}
{"Structure (SMILES)": "COc1cc2c(N3CCN(C(=O)Nc4ccc(OC(C)C)cc4)CC3)ncnc2cc1OCCCN1CCCCC1", "observed": "cell-free assay", "concentration": "0.5 µM", "quantity": "remaining signal", "value": "106%"}
{"Structure (SMILES)": "Cc1sc(C(=O)NC2COC2)cc1-n1cc(NC(=O)Nc2c(F)cccc2Cl)cn1", "observed": "enzyme activity", "mode": "inhibitor", "concentration": "10 µM", "quantity": "remaining activity", "value": "113%"}
{"Structure (SMILES)": "O=C(NS(=O)(=O)c1ccc(NCC2CCOCC2)c([N+](=O)[O-])c1)c1ccc(N2CCN(Cc3ccc(C(F)(F)F)cc3-c3ccc(Cl)cc3)CC2)cc1Oc1cnc2[nH]ccc2c1", "observed": "cell-free assay", "method": "competition with immobilised ligand", "concentration": "1 µM", "quantity": "remaining binding", "value": "82%"}
{"Structure (SMILES)": "CC(C)(O)[C@H]1CC[C@H](Nc2ccc3ncc(-c4cccc(C(F)(F)F)c4)n3n2)CC1", "observed": "enzyme activity", "mode": "inhibitor", "concentration": "1 µM", "quantity": "remaining activity", "value": "92.2%"}
{"Structure (SMILES)": "C[C@H](c1ccc(F)cc1)N(Cc1cccc(C(=O)O)c1)C(=O)c1cnc2ccccc2c1", "observed": "cell-free assay", "method": "competition with immobilised ligand", "concentration": "1 µM", "quantity": "remaining binding", "value": "100%"}
{"Structure (SMILES)": "N#CCCc1ccc2c(c1)-c1[nH]c3ccc([N+](=O)[O-])cc3c1CC(=O)N2", "observed": "cell-free assay", "concentration": "0.5 µM", "quantity": "remaining signal", "value": "83.3%"}
{"Structure (SMILES)": "CN([C@@H]1CCc2c(CC(=O)O)c3cc(S(C)(=O)=O)ccc3n2C1)S(=O)(=O)c1ccc(F)cc1", "observed": "cell-free assay", "method": "competition with immobilised ligand", "concentration": "1 µM", "quantity": "remaining binding", "value": "85%"}
{"Structure (SMILES)": "COc1ccc(F)cc1C(=O)NCc1ccc(-c2nn([C@@H](C)C(F)(F)F)c(N)c2C(N)=O)cc1", "observed": "target engagement in cells", "mode": "inhibitor", "method": "chemoproteomics", "concentration": "10 µM", "quantity": "inhibition", "value": "-38.5%"}
